# Compound activity (PubChem)
# HKDC1 inh = HKDC1 hexokinase inhibitors, primary screen, biochemical, fluorescence, uHTS; Q2TB90; recombinant HKDC1, G6PDH/diaphorase resazurin coupled fluorescence; inhibition, % at 20 µM; 340,000 tested, 0.16% active;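 active means inhibition above about 35% when tested at 20 µM, limit read from the data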
#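 Test system: recombinant HKDC1 (HK5) hexokinase enzyme, produced in-house; Amount: enzyme 5 µg/mL final; Buffer or medium: Tris pH 8.0 buffer with MgCl2, Tween-20, BSA, BME; Reagent: glucose and ATP substrates; Doses: 20 µM test compound, 1% DMSO; Incubation: 90 min reaction incubation at room temperature, dark; Detection: resorufin fluorescence at 613 nm.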
# PERK inh = block of dimerizer-induced PERK translation repression, primary screen, PERK inhibitor project, CHO PERK-DD cells, SEAP luminescence, HTS; Eukaryotic translation initiation factor 2-alpha kinase 3 (Homo sapiens), Q9NZJ5; inhibition, % at 5.6 µM; 220,000 tested, 0.17% active; AID 1416, 2008; CHO PERK-DD fusion, SEAP luminescence translation reporter;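 active means inhibition above the mean inhibition of all tested compounds plus 3 SD, set separately per screening campaign, cut at about 2.9% in these data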;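 further: PERK kinase domain activated by AP20187 dimerizer at 100 nM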
# HSV replic up = enhancers of HSV replication in host cells, fold increase, host cell viability. HSV replication augmentation in cells. maximum fold increase. 220,000 tested, 0.005% active; in the data active means maximum fold increase above about 1.5; inconclusive means no clear call, values can overlap the other calls; tested in PC3 cells
# Dynein transport = inhibitors of GR-EGFP nuclear translocation, primary screen, dynein cargo transport inhibitor project, imaging, high-content, 3617.4 mouse cells; z-score, hits read low; AID 1381, 2008; 220,000 tested, 0.47% active; test concentration mostly 20 µM; stimulated with dexamethasone, 1 µM; hits give low values;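 active means plate z-score of nuclear minus cytoplasmic receptor signal below a set negative limit, without overly bright fluorescence or cell loss, cut at about -3.5 in these data, passing the limit was not always enough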;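 further: z-score of nuclear minus cytoplasmic ring GR-EGFP intensity difference per well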
#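 Buffer or medium: tet-free, stripped-serum medium; Also added: dexamethasone, 1.0 µM final; Technique: high-content fluorescence imaging after fixation; Times: 48 h induction, 1 h compound, 30 min dex at 37 °C; Read-out: per-cell GR-EGFP intensity, nucleus versus surrounding cytoplasmic ring, well-averaged.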
# Autophagy mod = autophagy modulators in MEF cells, primary screen, imaging, high-content, MEF GFP-LC3; MEF GFP-LC3 puncta imaging; test concentration mostly 10 µM; calls only at 10 µM (by protocol); 190,000 tested, 0.98% active;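 active means percentage of spot-positive cells more than 3 SD above its plate mean, without a fluorescence outlier flag or 80% toxicity; inconclusive means no clear call, values can overlap the other calls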
# Tb hexokinase = Trypanosoma brucei hexokinase 1 inhibitors, primary screen, biochemical, G6PDH-coupled NADH absorbance, MLSCN library; hexokinase 1 [Trypanosoma brucei]; inhibition, % at 10 µM; 220,000 tested, 0.11% active; recombinant TbHK1, G6PDH-coupled NADH A340;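 active means inhibition of 50% or more in the single-dose primary screen; inactive means inhibition below 50%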
# G6PDH ctr = Leuconostoc G6PDH inhibition, confirmation, counter-screen for TbHK1 inhibitor project, biochemical, DPI cherry-picked compounds, single concentration; inhibition, % at 10 µM; purified G6PDH, NADH absorbance, 1 h; AID 2516, 2010; 210 tested, 7% active; shares compounds with Tb hexokinase;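 active means at least 50% inhibition in the glucose-6-phosphate dehydrogenase coupled counterscreen; inconclusive means no clear call, values can overlap the other calls; inactive means inhibition below 50%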
# TbHK1 rescreen = TbHK1 inhibitor retest, confirmation, biochemical, DPI cherry-picked primary actives; inhibition, % at 10 µM; shares compounds with Tb hexokinase; recombinant TbHK1, G6PDH-coupled NADH A340 absorbance; 210 tested, 10% active;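 active means inhibition of at least 50% in both of the two screening runs; inconclusive means at least 50% in one run, below 50% in the other; inactive means inhibition below 50% in both runs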
# A number is an active result; 0 = inactive; ? = inconclusive; - = no result given; + = active, no number; ! = repeats disagree. In the library only some 1.2% were active in any assay of this set; here they are far more common.
SMILES,HKDC1 inh,PERK inh,HSV replic up,Dynein transport,Autophagy mod,Tb hexokinase,G6PDH ctr,TbHK1 rescreen
NC(=O)SC/C(=N\S(=O)(=O)c1ccccc1)Nc1ccccc1,0,0,0,0,0,57.5,0,0
CC(=O)c1ccc(NC(=O)C2CC(c3ccc(F)cc3)=NO2)cc1 (configuration not stated),0,0,0,0,0,51.9,0,0
CCC1Oc2ccccc2N(CC(=O)Nc2ccccc2OC)C1=O (configuration not stated),0,0,0,0,0,50.7,0,0
CCC(=O)NC(c1cccs1)c1cc([N+](=O)[O-])c2cccnc2c1O (configuration not stated),0,0,0,0,0,52.1,0,0
CCOC(=O)NC(=O)CSc1ccc(S(=O)(=O)N(C)C2CCCCC2)cn1,0,-,-,-,-,-,-,-
Cc1cc(C)c2nc(N3CCCC(C(=O)NC4CCCC4)C3)sc2c1 (configuration not stated),0,-,-,-,-,-,-,-
CC(C)(C)OC(=O)NCC(=O)NCC(=O)OCc1ccccc1,0,0,0,0,0,53.5,0,0
Cc1cccc(C)c1NC(=O)CSc1nnc(-c2ccoc2C)n1C,0,0,0,0,0,66.7,0,0
CC1SCC(NC(=O)c2ccc(Cl)cc2)CS1 (configuration not stated),0,0,?,0,-,50.9,0,0
CC(C)C(O)P(=O)(OCc1ccccc1)c1ccc(N(C)C)cc1 (configuration not stated),0,0,0,0,0,56.5,0,0
COCCCNC(=O)c1ccccc1Oc1ccccc1,0,0,0,0,0,0,-,-
CCn1c(=O)c([N+](=O)[O-])c(NCCN(C)C)c2ccccc21,0,0,0,0,0,0,-,-
COc1ccc(CNC(=O)C2CCN(C(=O)[C@@H](CC(C)C)NC(=O)OC(C)(C)C)CC2)cc1,-,0,0,0,0,55.8,0,0
CCN(CC)C(=O)Cn1c(=O)n(CC(=O)N2CCCCC2)c(=O)c2sccc21,0,-,-,-,-,-,-,-
CN1CCN(CCCOc2ccc(-c3ccccc3)cc2)CC1,0,-,-,-,-,-,-,-
COc1cc(/C=C(\C#N)c2nc3c(s2)CCCC3)ccc1O,-,0,0,0,0,53.7,0,87.7
O=c1c2ccccc2sn1-c1nccs1,0,0,0,0,0,71.8,0,74.0
COc1ccccc1C1CCN(C(=O)c2cccs2)CC1,0,0,0,0,-,50.2,0,0
Cc1c(Cl)cccc1N1C(=O)C2ON(c3ccccc3)C(c3cccnc3)C2C1=O (configuration not stated),0,0,0,0,0,51.0,0,0
CCOC(=O)N1CCN(c2ccc(S(=O)(=O)N(Cc3ccccc3)Cc3ccccc3)cn2)CC1,0,0,0,0,0,57.6,0,0
CC(C)c1nc2sc3c(NCc4ccco4)ncnc3c2c2c1COC(C)(C)C2,0,0,0,0,0,0,-,-
Cc1ccc(S(=O)(=O)N2CCC[C@H]2C(=O)OCC(=O)Nc2ccc3c(c2)OCO3)cc1,0,-,-,-,-,-,-,-
Clc1ccc(-c2nnc(NC3=NCCCCC3)o2)cc1,0,0,0,0,0,50.0,0,0
Cc1ccc(-c2nnc3c4ccccc4c(C)nn23)cc1NC(=O)CN1CCOCC1,-,0,0,0,0,51.5,0,0
CCn1c(CNC(=O)c2ccco2)nnc1SCC(=O)Nc1cc(F)ccc1C,0,-,-,-,-,-,-,-
SMILES,HKDC1 inh,PERK inh,HSV replic up,Dynein transport,Autophagy mod,Tb hexokinase,G6PDH ctr,TbHK1 rescreen
Cc1cc(C)cc(C(=O)NCCC(=O)N2CCC3(CC2)NCCc2[nH]cnc23)c1,0,-,-,-,-,-,-,-
COc1ccccc1-c1nnn(CC#N)n1,0,0,0,0,0,52.3,0,0
CCOC(=O)N1CCN(C(=O)C2CCN(S(=O)(=O)N3CCCC3)CC2)CC1,0,0,0,0,0,58.0,0,0
O=C1c2ccccc2C(=O)N1c1nccs1,0,-,-,-,-,-,-,-
Cc1ccc(NC(=O)c2cc(-c3ccc(C)o3)nc3ccccc23)cc1,0,0,0,0,0,0,-,-
O=C(OCCN1C(=O)c2ccccc2C1=O)c1cnccn1,0,0,0,0,0,50.7,0,0
CCN(CC)S(=O)(=O)c1ccc(C(=O)Nc2ncn(Cc3ccccc3)n2)cc1,0,0,0,0,0,63.7,0,0
O=C(C=Cc1ccccc1O)c1ccccc1O,0,-,-,-,-,-,-,-
Cc1ccccc1OCc1n(CC(=O)OC2CC(C)CCC2C(C)C)c2ccccc2[n+]1C (configuration not stated),0,0,0,0,+,75.6!,0,0
Cn1nc(-c2ccccn2)nc2c(=O)n(C)c(=O)nc1-2,0,0,0,0,-,70.1,?,0
COc1ccccc1C(c1c(N)n(C)c(=O)n(C)c1=O)C(C)[N+](=O)[O-] (configuration not stated),0,0,0,0,-,0,-,-
CCOc1ccccc1N1CCN(C(=O)c2ccc(OCC(=O)N3CCOCC3)c(OC)c2)CC1,0,-,-,-,-,-,-,-
CCOc1cc(/C=N/O)ccc1OCc1ccc([N+](=O)[O-])cc1,0,0,0,0,0,0,-,-
CCN(CC)S(=O)(=O)c1ccc(C(=O)NCc2n[nH]c(=S)n2Cc2ccccc2)cc1,0,0,0,0,0,60.5,0,0
CCOC(=O)CSc1nc2cccnc2n1C,0,0,0,0,0,0,-,-
Cc1nn(Cc2ccc(C(=O)NC(C)(C)C)o2)c(C)c1Br,0,0,0,0,0,50.5,0,0
O=c1oc2ccc3ccccc3c2cc1-c1nc2ccccc2o1,0,0,0,0,0,0,-,-
Cc1ccc(NC(=S)NNC(=O)c2ccco2)cc1,0,0,0,0,0,0,-,-
COc1cc(-c2noc(CCC(=O)Nc3cccnc3)n2)cc(OC)c1OC,0,0,0,0,0,54.3,0,0
COc1ccc(CNC(=O)CN(C)S(=O)(=O)c2ccc3c(c2)OCCO3)cc1OC,0,-,-,-,-,-,-,-
